An excerpt weighted towards active compounds, which were near 4% of everything screened.
FN deposition inh: fibronectin deposition inhibition; AH1F fibroblasts, Alexa488-fibronectin deposition fluorescence, overnight; inhibition, % at 12.6 µM; hit rate 0.086% among 350,000; AID 743247;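 active = mean inhibition across replicates of 30% or more, regardless of how many single replicates reach that level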
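Material: AH1F fibroblast monolayer depositing Alexa488-labelled fibronectin into matrix | Input: 10000 AH1F cells/well | Medium: DMEM plus 2% serum, read in PBS | Reagent: Alexa488-fibronectin, 24 nM final in well | Compound dosing: One dose per compound, pinned | Schedule: 1 h adhesion, overnight exposure | Measured by: Fluorescence at 485 nm excitation, 525 nm emission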
Ecoli rRNA inh: inhibitors of bacterial rRNA selective over humanized ribosomes; E. coli WT GFP vs humanized-ribosome RFP mutants, fluorescence, 24 h; stronger effect = lower value; DMSO median 0, no signal -100; GFP signal change (wild-type ribosome), % (test concentration not listed); hit rate 1.6% among 350,000;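 active = significant combined selectivity score with lowered wild-type GFP, culture density cut under 30%, mutant RFP and density less affected; inactive = any of these conditions unmet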
E-sel inducer: E-selectin induction on HUVECs; hit rate 0.37% among 260,000; P16581; activation, % at 7.58 µM; HUVEC E-selectin immunofluorescence imaging; normalized: neutral wells 0, TNF-alpha wells 100;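 active = mean E-selectin-positive cell signal at least 10% of the positive control, reached in at least 60% of replicates, without over 20% cell loss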
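System: HUVEC / Compound: single concentration / Signal: immunofluorescence imaging / Read-out: percent E-selectin-positive cells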
SIRT5 block: blocks human SIRT5 desuccinylation of peptide. Q9NXA8. Purified SirT5, succinyl-peptide AMC, trypsin-coupled fluorescence. inhibition, % at 15 µM. hit rate 1.1% among 330,000. AID 652115; in the data active = inhibition above about 15%
Target sequence (Q9NXA8 whole entry, looked up): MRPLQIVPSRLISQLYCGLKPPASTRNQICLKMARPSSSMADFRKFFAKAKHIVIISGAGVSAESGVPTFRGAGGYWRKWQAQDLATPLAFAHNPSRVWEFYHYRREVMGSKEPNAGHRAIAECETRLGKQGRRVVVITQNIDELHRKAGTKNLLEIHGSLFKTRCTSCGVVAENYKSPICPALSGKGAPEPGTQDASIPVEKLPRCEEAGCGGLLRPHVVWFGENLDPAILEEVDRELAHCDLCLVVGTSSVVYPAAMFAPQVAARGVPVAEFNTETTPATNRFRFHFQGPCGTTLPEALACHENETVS
Statin myotox sup: suppression of simvastatin myotoxicity; rescue of ATP level, % at 7.49 µM; hit rate 0.78% among 330,000; AID 602340; C2C12 myotubes + simvastatin, ATP luminescence, 48 h; scaled: DMSO 0, geranylgeraniol control 100;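 active = mean ATP rescue above about 67%, or every replicate alone reaching that limit, limit read from the data, passing the limit was not always enough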;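 also: myotubes were challenged with 10 µM simvastatin during compound exposure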
FGF22 binding: binders of recombinant human FGF22 by thermal shift. Q9HCT0. SYPRO orange fluorescence; percent of sucrose octasulfate shift, DMSO zero. activity (Tm shift, normalised), % at 9.99 µM. hit rate 1.5% among 340,000;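 active = mean Tm shift, scaled 0 neutral to 100 positive control, at about 1.3% or above, every replicate too, limit read from the data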
Target sequence (Q9HCT0 whole entry, looked up): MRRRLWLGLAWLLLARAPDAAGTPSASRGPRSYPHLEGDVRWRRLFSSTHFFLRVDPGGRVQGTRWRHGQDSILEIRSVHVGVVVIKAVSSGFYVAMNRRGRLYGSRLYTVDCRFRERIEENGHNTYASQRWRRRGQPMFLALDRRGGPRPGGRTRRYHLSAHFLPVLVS
A number is an active result.

What do the screens show for `C[C@H]1CN([C@@H](C)CO)S(=O)(=O)c2ccc(C3=CCCC3)cc2O[C@H]1CN(C)C(=O)c1cccnc1`?
FN deposition inh: inactive; Ecoli rRNA inh: inactive; E-sel inducer: inactive; SIRT5 block: inactive; Statin myotox sup: inactive; FGF22 binding: inactive

What do the screens show for `Cc1cccc(C)c1NC(=O)C1C(c2ccc3c(c2)OCO3)=Nc2ccccc2N1C(=O)c1ccccn1` (configuration not stated)?
FN deposition inh: inactive; Ecoli rRNA inh: inactive; E-sel inducer: 119.4; SIRT5 block: inactive; FGF22 binding: inactive

Results for Cc1ccc(N=C2C(=O)Nc3ccc(Br)cc32)cc1 ?
FN deposition inh: inactive; Ecoli rRNA inh: inactive; E-sel inducer: inactive; SIRT5 block: 15; Statin myotox sup: inactive; FGF22 binding: inactive

How did NS(=O)(=O)c1cccc(NC(=O)COC(=O)c2ccccc2C(=O)c2ccccc2)c1 do in these assays?
FN deposition inh: inactive; Ecoli rRNA inh: -32; SIRT5 block: inactive; Statin myotox sup: inactive; FGF22 binding: inactive

What do the screens show for `C[C@H](CO)N1C[C@H](C)[C@H](CN(C)CC2CC2)Oc2cc(-c3ccc(C#N)cc3)ccc2S1(=O)=O`?
FN deposition inh: inactive; Ecoli rRNA inh: inactive; E-sel inducer: inactive; SIRT5 block: inactive; Statin myotox sup: inactive

What do the screens show for `c1ccc([C@H]2CN3C(=N2)Sc2ccccc23)cc1`?
FN deposition inh: inactive; Ecoli rRNA inh: inactive; E-sel inducer: inactive; SIRT5 block: inactive; Statin myotox sup: inactive; FGF22 binding: 45

What do the screens show for `N#C/C(=C/c1ccc(N2CCCC2)c([N+](=O)[O-])c1)c1nc2ccccc2[nH]1`?
FN deposition inh: inactive; Statin myotox sup: inactive

How did Cc1noc(C)c1S(=O)(=O)Nc1ccc2c(c1)C(=O)N([C@@H](C)CO)C[C@H](C)[C@H](CN(C)C(=O)Nc1ccccc1)O2 do in these assays?
Ecoli rRNA inh: inactive; E-sel inducer: inactive; SIRT5 block: inactive; FGF22 binding: inactive

What do the screens show for `O=C(C[C@H]1C[C@@H]2c3cc(NC(=O)C4CCC4)ccc3O[C@@H]2[C@@H](CO)O1)NCc1ccc(-c2ccccc2)cc1`?
FN deposition inh: inactive; Ecoli rRNA inh: inactive; E-sel inducer: inactive; SIRT5 block: 23; Statin myotox sup: inactive; FGF22 binding: inactive

What do the screens show for `C=CCNC(=O)/C(C#N)=C/c1ccc(C(=O)O)cc1`?
FN deposition inh: inactive; Ecoli rRNA inh: inactive; E-sel inducer: inactive; SIRT5 block: inactive; Statin myotox sup: inactive; FGF22 binding: inactive

What do the screens show for `Cc1noc(C)c1S(=O)(=O)N(C)C[C@H]1Oc2ccc(NC(=O)CCC(F)(F)F)cc2CC(=O)N([C@H](C)CO)C[C@H]1C`?
FN deposition inh: inactive; Ecoli rRNA inh: inactive; E-sel inducer: inactive; SIRT5 block: inactive; Statin myotox sup: inactive; FGF22 binding: inactive

What do the screens show for `CC1CCC(NC(=O)CCN2C(=O)C3C4C=CC(C4)C3C2=O)CC1` (configuration not stated)?
FN deposition inh: inactive; Ecoli rRNA inh: inactive; E-sel inducer: 177.1; SIRT5 block: inactive; Statin myotox sup: inactive; FGF22 binding: inactive

How did CCCC(=O)N1C[C@@H]2[C@H](c3ccccc31)[C@H](CO)N2Cc1cocn1 do in these assays?
FN deposition inh: inactive; Ecoli rRNA inh: inactive; E-sel inducer: inactive; SIRT5 block: inactive; Statin myotox sup: inactive; FGF22 binding: inactive

Results for O=S(=O)(O)c1ccc(N=NNc2ccc(Br)cc2)cc1 ?
FN deposition inh: inactive; Ecoli rRNA inh: inactive; SIRT5 block: inactive; Statin myotox sup: inactive; FGF22 binding: inactive

Results for COc1cc2c(cc1OC)C(c1ccc(Cl)cc1)CC(=O)N2 (configuration not stated) ?
FN deposition inh: inactive; Ecoli rRNA inh: inactive; E-sel inducer: inactive; SIRT5 block: 17.2; Statin myotox sup: inactive; FGF22 binding: inactive

What do the screens show for `O=S(=O)(N[C@@H]1CCCN(Cc2ccc(OCCO)cc2)C1)c1cccc2cccnc12`?
SIRT5 block: inactive; FGF22 binding: inactive

Results for CSc1nsc(SCC(=O)Nc2nc3ccccc3s2)n1 ?
FN deposition inh: inactive; Ecoli rRNA inh: inactive; SIRT5 block: inactive; FGF22 binding: 44

Results for Cc1noc(C)c1NC(=O)N(C)C[C@@H]1Oc2ccc(NC(=O)c3ccncc3)cc2C(=O)N([C@H](C)CO)C[C@H]1C ?
Ecoli rRNA inh: inactive; E-sel inducer: 354; SIRT5 block: inactive; Statin myotox sup: inactive; FGF22 binding: inactive

What do the screens show for `NS(=O)(=O)c1cccc(NC(=O)c2cc(=O)c3ccccc3o2)c1`?
FN deposition inh: inactive; Ecoli rRNA inh: inactive; SIRT5 block: inactive; Statin myotox sup: inactive; FGF22 binding: inactive

What do the screens show for `COc1ccc(Nc2ncc(C(=O)N3CCN(c4ccc(F)cc4)CC3)c3ccccc23)cc1`?
FN deposition inh: inactive; Statin myotox sup: 157

What do the screens show for `COc1ccc(CCNC(=O)c2ccc(N3CCCC3=O)cc2)cc1`?
Statin myotox sup: 114.4

How did CC1=Nc2cc(C(=O)NCCCOC(C)C)ccc2Sc2ccc(C)cc21 do in these assays?
FN deposition inh: inactive; Ecoli rRNA inh: inactive; E-sel inducer: inactive; SIRT5 block: inactive; FGF22 binding: inactive

How did CN(C)S(=O)(=O)c1ccc(-c2csc(N/N=C/c3ccco3)n2)cc1 do in these assays?
FN deposition inh: inactive; Ecoli rRNA inh: -19.8; SIRT5 block: inactive; FGF22 binding: inactive

Results for COc1ccc(NC(=O)c2ccc(NC(=O)CN3CCN(c4ccccc4O)CC3)cc2)cc1 ?
FN deposition inh: inactive; Ecoli rRNA inh: inactive; E-sel inducer: inactive; Statin myotox sup: inactive; FGF22 binding: 43.2

What do the screens show for `Cc1ccc(-c2nnc(SCC(N)=O)n2C)cc1`?
FN deposition inh: inactive; Ecoli rRNA inh: inactive; SIRT5 block: inactive; Statin myotox sup: inactive; FGF22 binding: 43.0

Results for N#C/C(=C\c1ccc(OC(F)F)cc1)C(=O)N1CCCCC1 ?
FN deposition inh: inactive; Ecoli rRNA inh: inactive; E-sel inducer: inactive; SIRT5 block: inactive; FGF22 binding: inactive

How did CN(Cc1nccn1C)C(=O)CC1C(=O)NCCN1Cc1ccccc1C(F)(F)F (configuration not stated) do in these assays?
FN deposition inh: inactive; Ecoli rRNA inh: inactive; E-sel inducer: inactive; SIRT5 block: 17.0; Statin myotox sup: inactive; FGF22 binding: inactive

Results for O=c1[nH]cnc2c1sc1nc(-c3ccccc3)c3c(c12)CCCC3 ?
FN deposition inh: inactive; Ecoli rRNA inh: inactive; SIRT5 block: inactive; FGF22 binding: inactive

What do the screens show for `CN1C(=O)c2cc(NC(=O)C3CCCC3)ccc2OC[C@H]2O[C@@H](CC(=O)O)CC[C@H]21`?
FN deposition inh: inactive; Ecoli rRNA inh: inactive; E-sel inducer: inactive; SIRT5 block: inactive; Statin myotox sup: inactive

Results for COc1ccc(C2CC(=O)C(C=NCCO)=C(O)C2)cc1OC (configuration not stated) ?
FN deposition inh: inactive; Statin myotox sup: inactive

Bioassay records from PubChem.
